Experiments:
Rattus norvegicus [1] = test: Effective dose for PCA-induced 5-HT depletion was determined by subcutaneous administration; format: functional; details: sc
Procedure, shortened: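 Male Wiga Wistar rats (200 g, n=6 per condition) dosed sc or po (10 mL/kg). At 4 h, frontal cortex removed and extracted with perchloric acid/metabisulfite; 5-HT measured by HPLC-electrochemical detection against a standard curve with dihydroxybenzylamine internal standard. Effect scaled between pCA+vehicle and vehicle+vehicle controls; ED50 from sigmoidal fit.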

[2] = molecular target: Norepinephrine transporter (Rattus norvegicus, UniProt Q9WTR4); test: Inhibition of [3H]-nisoxetine binding to Norepinephrine transporter from rat cortex
Sequence of Norepinephrine transporter (Q9WTR4 whole entry): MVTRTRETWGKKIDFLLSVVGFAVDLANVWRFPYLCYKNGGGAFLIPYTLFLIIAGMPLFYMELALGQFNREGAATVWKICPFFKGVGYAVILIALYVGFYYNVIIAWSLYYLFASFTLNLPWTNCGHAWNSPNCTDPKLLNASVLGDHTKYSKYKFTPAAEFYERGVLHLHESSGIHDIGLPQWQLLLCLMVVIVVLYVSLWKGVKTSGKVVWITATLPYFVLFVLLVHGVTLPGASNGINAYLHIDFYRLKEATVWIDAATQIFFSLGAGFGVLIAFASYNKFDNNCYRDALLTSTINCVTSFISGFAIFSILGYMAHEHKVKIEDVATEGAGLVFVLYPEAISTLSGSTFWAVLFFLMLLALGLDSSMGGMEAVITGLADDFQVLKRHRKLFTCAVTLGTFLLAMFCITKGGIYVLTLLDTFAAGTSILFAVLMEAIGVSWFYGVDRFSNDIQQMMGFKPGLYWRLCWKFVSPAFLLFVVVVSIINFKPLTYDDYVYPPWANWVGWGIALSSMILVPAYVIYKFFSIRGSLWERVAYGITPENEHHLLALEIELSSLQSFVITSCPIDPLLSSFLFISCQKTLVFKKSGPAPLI
Procedure, shortened: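 Radioligand competition on rat cortex membranes, incubated under optimized conditions. Stopped by rapid filtration. Ki by Cheng-Prusoff.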

[3] = molecular target: T1, 5-hydroxytryptamine receptor 2C (Homo sapiens, UniProt P28335); test: Inhibition of [3H]- mesulergine binding to 5-hydroxytryptamine 2C receptor
T1 sequence (P28335 whole entry): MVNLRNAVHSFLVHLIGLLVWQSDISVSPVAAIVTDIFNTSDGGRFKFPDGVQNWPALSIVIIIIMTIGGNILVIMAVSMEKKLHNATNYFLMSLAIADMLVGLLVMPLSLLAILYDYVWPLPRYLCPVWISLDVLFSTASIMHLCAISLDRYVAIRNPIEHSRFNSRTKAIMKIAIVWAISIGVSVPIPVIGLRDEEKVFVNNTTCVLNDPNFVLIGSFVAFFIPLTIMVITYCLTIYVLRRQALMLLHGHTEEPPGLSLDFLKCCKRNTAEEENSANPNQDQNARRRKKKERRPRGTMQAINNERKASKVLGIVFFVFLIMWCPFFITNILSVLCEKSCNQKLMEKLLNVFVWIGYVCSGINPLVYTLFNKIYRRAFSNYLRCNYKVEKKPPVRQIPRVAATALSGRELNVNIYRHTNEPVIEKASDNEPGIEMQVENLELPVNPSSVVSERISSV
Procedure, shortened: (§1)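 Radioligand competition binding on membranes from cell lines carrying the human target, incubated with the labelled ligand under optimized conditions. Separation by filtration, except α1A and D3, which used scintillation proximity assay.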

[4] = molecular target: Sodium-dependent dopamine transporter (Rattus norvegicus, UniProt P23977); test: Inhibition of [3H]WIN-35428 binding to Dopamine transporter of rat striatum; format: tissue-based
Sequence of Sodium-dependent dopamine transporter (P23977 whole entry): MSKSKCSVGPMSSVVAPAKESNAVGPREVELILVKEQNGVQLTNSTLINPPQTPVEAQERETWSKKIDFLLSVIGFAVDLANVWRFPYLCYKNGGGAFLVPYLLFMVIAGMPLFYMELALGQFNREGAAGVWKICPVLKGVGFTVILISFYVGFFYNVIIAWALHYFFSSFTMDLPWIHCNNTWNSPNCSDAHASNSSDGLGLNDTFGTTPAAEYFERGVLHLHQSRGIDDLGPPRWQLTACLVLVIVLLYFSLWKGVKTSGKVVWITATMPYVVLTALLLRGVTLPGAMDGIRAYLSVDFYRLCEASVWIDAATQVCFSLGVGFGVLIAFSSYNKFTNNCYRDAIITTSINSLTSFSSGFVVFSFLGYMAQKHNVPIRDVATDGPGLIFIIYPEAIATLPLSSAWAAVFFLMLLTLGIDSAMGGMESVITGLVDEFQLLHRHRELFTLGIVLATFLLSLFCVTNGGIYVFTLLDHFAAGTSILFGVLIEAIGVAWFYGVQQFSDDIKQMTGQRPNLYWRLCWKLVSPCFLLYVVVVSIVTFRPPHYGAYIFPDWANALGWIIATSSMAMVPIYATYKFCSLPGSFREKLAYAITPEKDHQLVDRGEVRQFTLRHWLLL
Procedure, shortened: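 Competition binding using rat striatum membranes incubated with the radioligand under optimized conditions, separated by filtration.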

D(4) dopamine receptor = molecular target: T2, D(4) dopamine receptor (Homo sapiens, UniProt P21917); test: Inhibition of [3H]spiperone binding to Dopamine receptor D4; procedure, shortened: as §1
T2 sequence (P21917 whole entry): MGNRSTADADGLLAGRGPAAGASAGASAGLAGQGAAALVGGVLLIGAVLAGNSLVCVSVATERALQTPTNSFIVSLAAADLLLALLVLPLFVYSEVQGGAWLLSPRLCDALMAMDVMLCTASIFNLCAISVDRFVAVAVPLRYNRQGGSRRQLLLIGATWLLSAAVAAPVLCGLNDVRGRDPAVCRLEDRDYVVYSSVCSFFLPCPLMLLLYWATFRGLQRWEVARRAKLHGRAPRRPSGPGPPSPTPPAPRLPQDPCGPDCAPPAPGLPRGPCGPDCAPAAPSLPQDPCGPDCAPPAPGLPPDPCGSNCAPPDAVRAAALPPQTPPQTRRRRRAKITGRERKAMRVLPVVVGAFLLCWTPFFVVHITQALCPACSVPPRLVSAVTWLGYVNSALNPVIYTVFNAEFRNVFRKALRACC

D(3) dopamine receptor = D(3) dopamine receptor (Homo sapiens, UniProt P35462); test: Inhibition of [125I]-iodosulpiride binding to Dopamine receptor D3
Sequence of D(3) dopamine receptor (P35462 whole entry): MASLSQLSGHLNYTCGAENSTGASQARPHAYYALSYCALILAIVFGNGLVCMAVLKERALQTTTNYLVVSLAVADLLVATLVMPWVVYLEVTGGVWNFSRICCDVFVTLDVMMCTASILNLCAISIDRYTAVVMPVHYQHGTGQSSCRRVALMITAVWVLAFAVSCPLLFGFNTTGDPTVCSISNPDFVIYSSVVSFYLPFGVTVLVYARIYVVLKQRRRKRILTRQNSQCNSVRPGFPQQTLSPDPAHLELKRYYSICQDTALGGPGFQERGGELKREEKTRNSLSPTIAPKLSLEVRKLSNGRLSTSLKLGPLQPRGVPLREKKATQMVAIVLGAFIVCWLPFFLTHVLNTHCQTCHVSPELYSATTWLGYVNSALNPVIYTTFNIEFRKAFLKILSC
Procedure, shortened: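 Radioligand competition using membranes from a cell line transfected with human D3 receptor, incubated under optimized conditions. Bound ligand read by scintillation proximity assay rather than filtration. Ki by Cheng-Prusoff.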

Rattus norvegicus [5] = test: Effective dose for reversal of medetomidine-Induced loss of righting was determined by oral administration; format: functional
Procedure, shortened: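 Oral pretreatment of overnight-fasted male Wistar rats (200-250 g), then medetomidine 0.10 mg/kg iv (reversal means no loss of righting) or pCA 5 mg/kg sc (excitation scored 0-3 over 15 min from 45 min after pCA; inhibition means score <2). Doses taken from a geometric series.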

[6] = molecular target: T3, Sodium-dependent serotonin transporter (Homo sapiens, UniProt P31645); test: Inhibition of [3H]- paroxetine binding to 5-HTT receptor, serotonin transporter
T3 sequence (P31645 whole entry): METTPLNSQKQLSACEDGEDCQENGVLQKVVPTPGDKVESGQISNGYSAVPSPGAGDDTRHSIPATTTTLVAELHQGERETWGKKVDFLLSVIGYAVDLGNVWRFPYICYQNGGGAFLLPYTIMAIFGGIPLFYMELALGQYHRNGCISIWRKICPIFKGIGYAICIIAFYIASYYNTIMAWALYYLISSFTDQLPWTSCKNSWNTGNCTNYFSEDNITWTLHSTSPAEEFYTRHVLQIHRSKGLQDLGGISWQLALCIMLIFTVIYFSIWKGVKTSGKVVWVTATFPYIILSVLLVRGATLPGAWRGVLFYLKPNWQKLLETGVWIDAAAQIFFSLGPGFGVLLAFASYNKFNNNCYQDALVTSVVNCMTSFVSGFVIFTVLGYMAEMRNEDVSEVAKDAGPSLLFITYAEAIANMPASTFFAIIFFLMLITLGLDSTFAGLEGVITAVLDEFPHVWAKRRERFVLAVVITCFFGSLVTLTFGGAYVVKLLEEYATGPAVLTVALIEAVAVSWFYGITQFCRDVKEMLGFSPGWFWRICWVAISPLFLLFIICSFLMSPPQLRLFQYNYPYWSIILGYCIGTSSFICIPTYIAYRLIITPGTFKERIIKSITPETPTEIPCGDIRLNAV
Procedure, shortened: (§2)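 Human platelet membranes (50 µg protein) in 50 mM Tris-HCl pH 7.4 with 120 mM NaCl and 5 mM KCl. Competition against [3H]paroxetine (0.5 nM), 60 min at 25 °C. Nonspecific binding defined with imipramine (1 µM). Filtration over 0.1% PEI-presoaked GF/B, washed with incubation buffer. Sigmoidal fit of specific binding; Ki via Cheng-Prusoff.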

[7] = molecular target: T3, Sodium-dependent serotonin transporter; test: Binding affinity for serotonin transporter; format: functional, Rattus norvegicus; procedure, shortened: as §2
Rattus norvegicus [8] = test: Effective dose for antagonism ofpCA-Induced excitation was determined by subcutaneous administration; format: functional; details: sc
Procedure, shortened: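 Male Wistar rats (200-250 g), fasted overnight, given test compound or solvent sc before challenge. Loss of righting induced by medetomidine 0.10 mg/kg iv; reversal means no loss of righting. Excitation induced by pCA 5 mg/10 mL/kg sc and scored 0-3 over 15 min starting 45 min after pCA; inhibition means score <2.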

[9] = molecular target: T4, Alpha-2C adrenergic receptor (Homo sapiens, UniProt P18825); test: Binding affinity for alpha-2C-adrenergic receptor
T4 sequence (P18825 whole entry): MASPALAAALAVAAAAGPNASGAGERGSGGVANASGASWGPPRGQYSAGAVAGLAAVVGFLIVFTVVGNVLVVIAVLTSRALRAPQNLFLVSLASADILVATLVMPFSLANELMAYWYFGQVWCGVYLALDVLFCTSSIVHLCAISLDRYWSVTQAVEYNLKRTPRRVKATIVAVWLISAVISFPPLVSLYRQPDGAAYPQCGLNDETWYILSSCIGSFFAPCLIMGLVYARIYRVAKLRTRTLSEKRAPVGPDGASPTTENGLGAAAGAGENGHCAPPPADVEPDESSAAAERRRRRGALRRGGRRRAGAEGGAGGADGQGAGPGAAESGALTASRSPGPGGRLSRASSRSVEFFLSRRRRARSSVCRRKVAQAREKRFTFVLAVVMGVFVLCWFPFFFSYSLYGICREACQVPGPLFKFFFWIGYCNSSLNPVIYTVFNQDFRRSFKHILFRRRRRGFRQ
Procedure, shortened: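 Human alpha2C receptor stably expressed in CHO cell membranes (5-10 µg protein) in 25 mM glycylglycine, pH 7.6. Competition against [3H]rauwolscine (1 nM), 30 min at 25 °C. Nonspecific binding defined with spiroxatrine (1 µM). Rapid filtration over GF/B, washed with ice-cold 50 mM Tris-HCl pH 8.0, scintillation counting. Sigmoidal curves fitted; Ki by Cheng-Prusoff.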

| Ki [2] [nM] | Ki [3] [nM] | Ki [4] [nM] | Ki (D(4) dopamine receptor) [nM] | Ki (D(3) dopamine receptor) [nM] | Ki [6] [nM] | Ki [7] [nM] | Ki [9] [nM] | Compound | ED50 (Rattus norvegicus [1]) [mg/kg] | ED50 (Rattus norvegicus [5]) [mg/kg] | ED50 (Rattus norvegicus [8]) [mg/kg] |
| --- | --- | --- | --- | --- | --- | --- | --- | --- | --- | --- | --- |
| 132 | > 1000 | 515 | > 1000 | 270 | 1.2 |  |  | COc1cc2c(cc1OC)C1=NO[C@@H](CN3CCN(C/C=C/c4ccccc4)CC3)[C@@H]1CO2 | 0.17 | 1.3 |  |
| 33 | > 1000 | 246 | > 1000 | 107 | 1.7 | 1.7 | 3.1 | COc1cc2c(cc1OC)C1=NO[C@@H](CN3CCN(Cc4ccc5ccccc5c4)CC3)[C@@H]1CO2 | 0.25 |  | 0.08 |
| 177 | > 1000 | > 1000 | > 1000 | 433 |  |  |  | COc1cc2c(cc1OC)C1=NO[C@@H](CN3CCN(C/C(C)=C/c4ccccc4)CC3)[C@@H]1CO2 | 0.33 | 0.63 |  |
| 220 | > 1000 | 368 | > 1000 | 611 |  | 10 | 0.6 | COc1cc2c(cc1OC)C1=NO[C@@H](CN3CCN(C/C=C(\C)c4ccccc4)CC3)[C@@H]1CO2 | 0.24 |  |  |

— ChEMBL document CHEMBL1142735, “Discovery of a new series of centrally active tricyclic isoxazoles combining serotonin (5-HT) reuptake inhibition with alpha2-adrenoceptor blocking activity” (J Med Chem, 2005)
